ChEMBL document CHEMBL2401735, “Synthesis and cytotoxicity of novel (thiazol-2-yl)hydrazine derivatives as promising anti-Candida agents” (Eur J Med Chem, 2013)
Converted amounts (≈) assume the structure as drawn.

What was measured:
[Candida] sake = Anticandida activity against Candida sake clinical isolate assessed as growth inhibition after 24 hrs by broth microdilution method; assay type: functional; settings: Fermentozyma sake
Outline: (§1)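 Clinical Candida isolates subcultured for purity and optimal growth before testing; compounds dissolved in DMSO. Broth microdilution per NCCLS in Sabouraud dextrose broth, serial dilutions, inoculum about 10³/mL, with growth control and medium-only control; 24 h incubation at 37 °C. MIC is the lowest concentration giving complete visible inhibition.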

Candida parapsilosis = experiment: Anticandida activity against Candida parapsilosis clinical isolate assessed as growth inhibition after 24 hrs by broth microdilution method; assay type: functional; settings: Lodderomyces parapsilosis; outline: as §1
Pichia kudriavzevii = experiment: Anticandida activity against Candida krusei clinical isolate assessed as growth inhibition after 24 hrs by broth microdilution method; assay type: functional; outline: as §1
Candida tropicalis = experiment: Anticandida activity against Candida tropicalis clinical isolate assessed as growth inhibition after 24 hrs by broth microdilution method; assay type: functional; outline: as §1
Nakaseomyces glabratus = experiment: Anticandida activity against Candida glabrata clinical isolate assessed as growth inhibition after 24 hrs by broth microdilution method; assay type: functional; outline: as §1
Candida albicans = experiment: Anticandida activity against Candida albicans clinical isolate assessed as growth inhibition after 24 hrs by broth microdilution method; assay type: functional; outline: as §1
Klebsiella oxytoca = experiment: Antibacterial activity against Klebsiella oxytoca assessed as growth inhibition after 18 to 22 hrs by broth microdilution method; assay type: functional
Outline: (§2)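 Bacterial isolates subcultured for purity, identified conventionally. Broth microdilution per NCCLS in Mueller-Hinton II broth; plates with growth control (no compound) and medium-only control, incubated 18-22 h at 35 °C. MIC taken as lowest concentration giving complete growth inhibition by unaided eye.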

Proteus mirabilis = experiment: Antibacterial activity against Proteus mirabilis assessed as growth inhibition after 18 to 22 hrs by broth microdilution method; assay type: functional; outline: as §2
Enterobacter sp. = experiment: Antibacterial activity against Enterobacter spp. assessed as growth inhibition after 18 to 22 hrs by broth microdilution method; assay type: functional; outline: as §2
Escherichia coli = experiment: Antibacterial activity against Escherichia coli assessed as growth inhibition after 18 to 22 hrs by broth microdilution method; assay type: functional; outline: as §2
Enterococcus faecalis = experiment: Antibacterial activity against […] assessed as growth inhibition after 18 to 22 hrs by broth microdilution method; assay type: functional; outline: as §2
Staphylococcus warneri = experiment: Antibacterial activity against Staphylococcus warneri assessed as growth inhibition after 18 to 22 hrs by broth microdilution method; assay type: functional; outline: as §2
Staphylococcus aureus = experiment: Antibacterial activity against Staphylococcus aureus assessed as growth inhibition after 18 to 22 hrs by broth microdilution method; assay type: functional; outline: as §2
[1] = test system: Streptococcus alpha-hemolyticus; experiment: Antibacterial activity against Streptococcus alpha-hemolyticus assessed as growth inhibition after 18 to 22 hrs by broth microdilution method

SMILES | MIC ([Candida] sake) [µg/mL] | MIC (Candida parapsilosis) [µg/mL] | MIC (Pichia kudriavzevii) [µg/mL] | MIC (Candida tropicalis) [µg/mL] | MIC (Nakaseomyces glabratus) [µg/mL] | MIC (Candida albicans) [µg/mL] | MIC (Klebsiella oxytoca) [µg/mL] | MIC (Proteus mirabilis) [µg/mL] | MIC (Enterobacter sp.) [µg/mL] | MIC (Escherichia coli) [µg/mL] | MIC (Enterococcus faecalis) [µg/mL] | MIC (Staphylococcus warneri) [µg/mL] | MIC (Staphylococcus aureus) [µg/mL] | MIC [1] [µg/mL]
CCC(CC)=NNc1nc(-c2ccc(OC)cc2)cs1 | 256 (≈ 885 µM) | 256 (≈ 885 µM) | 256 (≈ 885 µM) | 64 (≈ 221 µM) | 32 (≈ 111 µM) | 16 (≈ 55.3 µM) | > 256 | > 256 | > 256 | > 256 | > 256 | > 256 | > 256 | > 256
COc1ccc(-c2csc(N/N=C(\C)CC(C)C)n2)cc1 | 16 (≈ 52.7 µM) | 16 (≈ 52.7 µM) | 16 (≈ 52.7 µM) | 16 (≈ 52.7 µM) | 8 (≈ 26.4 µM) | 4 (≈ 13.2 µM) | > 256 | > 256 | > 256 | > 256 | > 256 | > 256 | > 256 | > 256
CCCCCC/C(C)=N/Nc1nc(-c2ccc(OC)cc2)cs1 | 16 (≈ 48.3 µM) | 16 (≈ 48.3 µM) | 16 (≈ 48.3 µM) | 32 (≈ 96.5 µM) | 8 (≈ 24.1 µM) | 8 (≈ 24.1 µM) | > 256 | > 256 | > 256 | > 256 | > 256 | > 256 | > 256 | > 256
COc1ccc(-c2csc(N/N=C(\C)C3CCCCC3)n2)cc1 | 16 (≈ 48.6 µM) | 16 (≈ 48.6 µM) | 16 (≈ 48.6 µM) | 16 (≈ 48.6 µM) | 4 (≈ 12.1 µM) | 2 (≈ 6.07 µM) | > 256 | > 256 | > 256 | > 256 | > 256 | > 256 | > 256 | > 256
COc1ccc(-c2csc(NN=C3CCCCCCC3)n2)cc1 | 16 (≈ 48.6 µM) | 16 (≈ 48.6 µM) | 16 (≈ 48.6 µM) | 16 (≈ 48.6 µM) | 4 (≈ 12.1 µM) | 2 (≈ 6.07 µM) | > 256 | > 256 | > 256 | > 256 | > 256 | > 256 | > 256 | > 256
COc1ccc(-c2csc(N/N=C3/C=CC(C)(C)CC3)n2)cc1 | 256 (≈ 782 µM) | 64 (≈ 195 µM) | 256 (≈ 782 µM) | 256 (≈ 782 µM) | 32 (≈ 97.7 µM) | 8 (≈ 24.4 µM) | > 256 | > 256 | > 256 | > 256 | > 256 | > 256 | > 256 | > 256
CCCCC/C(C)=N/Nc1nc(-c2ccc(C)cc2)cs1 | 8 (≈ 26.5 µM) | 8 (≈ 26.5 µM) | 8 (≈ 26.5 µM) | 4 (≈ 13.3 µM) | 2 (≈ 6.63 µM) | 0.5 (≈ 1.66 µM) | > 256 | > 256 | > 256 | > 256 | > 256 | > 256 | > 256 | > 256
COc1ccc(-c2csc(NN=C(C)C)n2)cc1 | 16 (≈ 61.2 µM) | 16 (≈ 61.2 µM) | 16 (≈ 61.2 µM) | 2 (≈ 7.65 µM) | 0.5 (≈ 1.91 µM) | 0.25 (≈ 0.957 µM) | > 256 | > 256 | > 256 | > 256 | > 256 | > 256 | > 256 | > 256
